ChEMBL document CHEMBL1157416, “Novel open-chain cytochalsins from the marine-derived fungus Spicaria elegans” (J Nat Prod, 2008)

Tests used:
Assay type in all cases: functional, cell-based
[1] = test system: HL-60; assay: Cytotoxicity against human HL60 cells after 72 hrs by MTT assay; conditions: HL-60, 72 h
In short: (§1)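 Cells grown in RPMI-1640 with 10% FBS, 5% CO2/95% air, 37 °C; plated at 5 × 10^4 cells/mL, preincubated 24 h, then compounds added in DMSO at several concentrations for 72 h. MTT (5 mg/mL) added for 4 h, medium replaced by DMSO to dissolve formazan, absorbance read at 570 nm; IC50 values reported.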

[2] = test system: A549; assay: Cytotoxicity against human A549 cells after 72 hrs by MTT assay; conditions: A549, 72 h; in short: as §1
[3] = test system: Bel-7402; assay: Cytotoxicity against human BEL-7402 cells after 72 hrs by MTT assay; conditions: Bel-7402, 72 h; in short: as §1
[4] = test system: P388; assay: Cytotoxicity against mouse P388 cells after 72 hrs by MTT assay; conditions: P388, 72 h; in short: as §1

SMILES | IC50 [1] [µM] | IC50 [2] [µM] | IC50 [3] [µM] | IC50 [4] [µM]
C/C1=C/CC(=O)O[C@@]23C(=O)N[C@@H](Cc4ccc(O)cc4)[C@@H]2[C@H](C)[C@@]2(C)O[C@H]2[C@@H]3/C=C/C[C@H](C)C1=O | 66 | 96 | 94 | 79
C=C1[C@@H](C)[C@H]2[C@H](Cc3ccccc3)NC(=O)[C@@]2(O)[C@@H](/C=C/C[C@H](C)[C@@H](O)[C@@H](C)O)[C@@H]1O [CYTOCHALASIN Z10] | 69 | 9.6 | > 100 | > 100
C=C1[C@@H](C)[C@H]2[C@H](Cc3ccccc3)NC(=O)[C@@]2(O)[C@@H](/C=C/C[C@H](C)C(=O)[C@H](C)O)[C@@H]1O [CYTOCHALASIN Z11] | 45 | 4.3 | > 100 | 69
CC1=C(C)[C@H]2[C@H](Cc3ccccc3)NC(=O)[C@@]2(O)[C@@H](/C=C/C[C@H](C)[C@@H](O)[C@@H](C)O)[C@@H]1O [CYTOCHALASIN Z12] | 89 | 92 | > 100 | > 100
CC1=C(C)[C@H]2[C@H](Cc3ccccc3)NC(=O)[C@@]2(O)[C@@H](/C=C/C[C@H](C)C(=O)[C@H](C)O)[C@@H]1O [CYTOCHALASIN Z13] | 80 | 76 | 88 | 67
CC(=O)[C@@H](O)[C@@H](C)C/C=C/[C@H]1[C@H](O)C(C)=C(C)[C@H]2[C@H](Cc3ccccc3)NC(=O)[C@@]12O [CYTOCHALASIN Z14] | > 100 | > 100 | > 100 | > 100
CC(=O)[C@H](O)[C@@H](C)C/C=C/[C@H]1[C@H](O)C(C)=C(C)[C@H]2[C@H](Cc3ccccc3)NC(=O)[C@@]12O [CYTOCHALASIN Z15] | > 100 | > 100 | > 100 | > 100
